In general, ED50 refers to the dose at which the effect has come halfway, by size or by number of responders.

Results on 19 molecules are retold here after ChEMBL document CHEMBL1131436, “Repaglinide and related hypoglycemic benzoic acid derivatives” (1998).

Several values for one entry are separate records, joined by “and”; a condition that tells them apart may be missing. Identical values can stand only once. Activity calls are given as the source filed them. No cut-off for these calls is given here.

Assay [1] deals with Rattus norvegicus. In words: Maximum % decrease of blood glucose (deltaBG) was observed within 4 hour after administration orally at 0.5 mg/kg dose to fasted adult female rats versus a control group. The class given is functional. Particulars: route oral. A digest of the protocol:
(§1)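 Female Wistar rats (Chbb THOM, SPF, 200-220 g), fasted 24 h, dosed orally by gavage as suspension in 1.5% Tylose methylcellulose (10 mL/kg). Whole blood from retrobulbar plexus under light halothane, deproteinized with 0.33 M HClO4; glucose by hexokinase/G6PDH, hourly up to 4 h. % decrease vs control group (N = 7), Student's t-test, P ≤ 0.05.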

For assay [2], the system named is Rattus norvegicus. Briefly: Maximum % decrease of blood glucose (deltaBG) was observed within 1 hour after administration orally at 0.1 mg/kg dose to fasted adult female rats versus a control group. In kind it is functional. The note with it: route oral. A digest of the protocol: as §1
Assay [3] deals with Rattus norvegicus. Briefly: Maximum % decrease of blood glucose (deltaBG) was observed within 0.5 hour after administration orally at 0.1 mg/kg dose to fasted adult female rats versus a control group. Particulars: route oral. In kind it is functional.
Assay [4] relates to Rattus norvegicus. In words: Maximum % decrease of blood glucose (deltaBG) was observed within 4 hour after administration orally at 0.1 mg/kg dose to fasted adult female rats versus a control group; NS =' not significant'. The class given is functional, organism-based. Also on record: dose 0.1 mg/kg. A digest of the protocol: as §1
For assay [5], the system named is Rattus norvegicus. Briefly: Maximum % decrease of blood glucose (deltaBG) was observed within 3 hour after administration orally at 0.1 mg/kg dose to fasted adult female rats versus a control group; NS =' not significant'. The class given is functional, organism-based. Also on record: dose 0.1 mg/kg. The method in brief: as §1
Assay [6] concerns Rattus norvegicus. In words: Maximum % decrease of blood glucose (deltaBG) was observed within 3 hour after administration orally at 0.5 mg/kg dose to fasted adult female rats versus a control group. The class given is functional. Particulars: route oral. The method in brief: as §1
Assay [7] deals with Rattus norvegicus. In words: Maximum % decrease of blood glucose (deltaBG) was observed within 2 hour after administration orally at 0.1 mg/kg dose to fasted adult female rats versus a control group. Particulars: route oral. In kind it is functional. The method in brief:
as §1

The subject of assay [8] is Rattus norvegicus. In words: Maximum % decrease of blood glucose (deltaBG) was observed within 2 hour after administration orally at 0.5 mg/kg dose to fasted adult female rats versus a control group. In kind it is functional. Particulars: route oral. The method in brief: as §1
Assay [9] has as its system Rattus norvegicus. In words: Maximum % decrease of blood glucose (deltaBG) was observed within 1 hour after administration orally at 0.5 mg/kg dose to fasted adult female rats versus a control group. The class given is functional. The note with it: route oral. The method in brief: as §1
In assay [10] the test system is Rattus norvegicus. In words: Maximum % decrease of blood glucose (deltaBG) was observed within 4 hour after administration orally at 0.1 mg/kg dose to fasted adult female rats versus a control group. The class given is functional. Particulars: route oral. A digest of the protocol:
as §1

Assay [11] has as its system Rattus norvegicus. Briefly: Maximum % decrease of blood glucose (deltaBG) was observed within 4 hour after administration orally at 25 mg/kg dose to fasted adult female rats versus a control group. The note with it: route oral. The class given is functional. A digest of the protocol: as §1
Assay [12] concerns Rattus norvegicus. Briefly: Maximum % decrease of blood glucose (deltaBG) was observed within 4 hour after administration orally at 0.01 mg/kg dose to fasted adult female rats versus a control group; NS =' not significant'. In kind it is functional, organism-based. Also on record: dose 0.01 mg/kg. The method in brief: as §1
In assay [13] the test system is Rattus norvegicus. In words: Maximum % decrease of blood glucose (deltaBG) was observed within 3 hour after administration orally at 0.1 mg/kg dose to fasted adult female rats versus a control group. The class given is functional. The note with it: route oral. The method in brief: as §1
Assay [14] relates to Rattus norvegicus. Briefly: Maximum % decrease of blood glucose (deltaBG) was observed within 4 hour after administration orally at 0.3 mg/kg dose to fasted adult female rats versus a control group. In kind it is functional. Particulars: route oral. A digest of the protocol: as §1
For assay [15], the species on record is Rattus norvegicus. The note with it: Blood, 0.1 mg/kg.
The species named for assay [16] is Rattus norvegicus. Particulars: Blood, 0.1 mg/kg. The source holds these as a separate data set.
The test system of assay [17] is Rattus norvegicus. Briefly: Half-maximal effective dose was measured on rat blood glucose after administrating at 4 hr. In kind it is functional. A digest of the protocol:
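Adult fasted female Wistar rats (Chbb THOM, SPF, 200-220 g), food withdrawn 24 h; oral gavage of suspension in 1.5% Tylose (methylcellulose), 10 mL/kg. Retrobulbar blood under light halothane; glucose by hexokinase/G6PDH after HClO4 deproteinization, hourly to 4 h. ED50 from fit of glucose vs dose, y = b + [a × k/(k + x^nH)], Hill coefficient nH.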

For assay [18], the species on record is Rattus norvegicus. The note with it: Blood, 0.1 mg/kg. The source holds these as a separate data set.
For assay [19], the system named is Rattus norvegicus. In words: Maximum % decrease of blood glucose (deltaBG) was observed within 4 hour after administration orally at 25 mg/kg dose to fasted adult female rats versus a control group; NS =' not significant'. Details: dose 25 mg/kg. In kind it is functional, organism-based. The method in brief:
as §1

For assay [20], the system named is Rattus norvegicus. Briefly: Maximum % decrease of blood glucose (deltaBG) was observed within 4 hour after administration orally at 10 mg/kg dose to fasted adult female rats versus a control group; NS =' not significant'. The class given is functional, organism-based. Also on record: dose 10 mg/kg. A digest of the protocol:
as §1

Assay [21] deals with Rattus norvegicus. In words: Maximum % decrease of blood glucose (deltaBG) was observed within 4 hour after administration orally at 0.4 mg/kg dose to fasted adult female rats versus a control group. In kind it is functional. The note with it: route oral. A digest of the protocol: as §1
Assay [22] concerns Rattus norvegicus. Briefly: Maximum % decrease of blood glucose (deltaBG) was observed within 4 hour after administration orally at 50 mg/kg dose to fasted adult female rats versus a control group; NS =' not significant'. The class given is functional, organism-based. Details: dose 50 mg/kg. The method in brief:
as §1

For assay [23], the system named is Rattus norvegicus. In words: Maximum % decrease of blood glucose (deltaBG) was observed within 4 hour after administration orally at 1 mg/kg dose to fasted adult female rats versus a control group; NS =' not significant'. In kind it is functional, organism-based. Also on record: dose 1 mg/kg. The method in brief:
as §1

Assay [24] concerns Rattus norvegicus. In words: Maximum % decrease of blood glucose (deltaBG) was observed within 4 hour after administration orally at 5 mg/kg dose to fasted adult female rats versus a control group. In kind it is functional. Particulars: route oral. A digest of the protocol:
as §1

Assay [25] deals with Rattus norvegicus. Briefly: Maximum % decrease of blood glucose (deltaBG) was observed within 4 hour after administration orally at 10 mg/kg dose to fasted adult female rats versus a control group. In kind it is functional. Particulars: route oral. The method in brief: as §1
For assay [26], the system named is Rattus norvegicus. In words: Maximum % decrease of blood glucose (deltaBG) was observed within 4 hour after administration orally at 1 mg/kg dose to fasted adult female rats versus a control group. The class given is functional. Particulars: route oral. A digest of the protocol: as §1
Setting [27] is: Rattus norvegicus, Blood, 4 h, read-out: ED50.

`CCCC(NC(=O)Cc1ccc(C(=O)O)c(OC)c1)c1ccccc1N1CCCCC1` (stereo unspecified): the “Delta BG” value was -31% in the assay on Rattus norvegicus [1]; -43% in the assay on Rattus norvegicus [2]; -38% in the assay with Rattus norvegicus [3]; “Not significant” with Rattus norvegicus [4]; “Not significant” with Rattus norvegicus [5]; -37% with Rattus norvegicus [6]. Besides, the “Delta BG” value in the assay on Rattus norvegicus [7] is recorded as -27%; in the assay with Rattus norvegicus [8] it was -39%; with Rattus norvegicus [9] it was -42%; with Rattus norvegicus [10], -43%.

`CC(NC(=O)Cc1ccc(C(=O)O)cc1)c1cccc(N2CCCCC2)c1` (stereo unspecified): the “Delta BG” value in the assay with Rattus norvegicus [11] is reported as -15%.

Regarding `CC(NC(=O)Cc1cccc(C(=O)O)c1)c1ccccc1N1CCCCC1` (stereo unspecified), the “Delta BG” value in the assay with Rattus norvegicus [11] is given as -12%.

`CCOc1cc(CC(=O)NC(CC)c2ccccc2N2CCCCC2)ccc1C(=O)O` (stereo unspecified): the “Delta BG” value with Rattus norvegicus [12] was “Not significant”; in the assay on Rattus norvegicus [10], -42%.

Consider `CCCC(NC(=O)Cc1ccc(C(=O)O)c(OCC)c1)c1ccccc1N1CCCCC1` (stereo unspecified), for which the “Delta BG” value is listed as -35% in the assay with Rattus norvegicus [1]; -32% with Rattus norvegicus [2]; -34% with Rattus norvegicus [6]; -30% in the assay with Rattus norvegicus [7]; -36% with Rattus norvegicus [8]; -25% with Rattus norvegicus [13]. Moreover, the “Delta BG” value with Rattus norvegicus [9] is -43%; in the assay on Rattus norvegicus [10] (0.1 mg/kg), -32% and -18%.

As to `COc1ccc(Cl)cc1C(=O)NCCc1ccc(S(=O)(=O)NC(=O)NC2CCCCC2)cc1` [GLYBURIDE], the “Delta BG” value with Rattus norvegicus [4], with Rattus norvegicus [5], in the assay filed under Rattus norvegicus [15], in the assay filed under Rattus norvegicus [16] and in the assay listed under Rattus norvegicus [18] was “inactive” each time. Also, the “Delta BG” value in the assay on Rattus norvegicus [14] is -25%. For the same molecule, the ED50 in the assay with Rattus norvegicus [17] (setting [27]) is 0.255 mg/kg.

In the case of `CC(NC(=O)Cc1ccc(C(=O)O)cc1)c1ccccc1N1CCCCCCCC1` (stereo unspecified), the “Delta BG” value in the assay with Rattus norvegicus [19] is “Not significant”.

Take `CC(NC(=O)Cc1ccc(S(N)(=O)=O)cc1)c1ccccc1N1CCCCC1` (stereo unspecified): the “Delta BG” value with Rattus norvegicus [20] is “Not significant”.

Regarding `CCC1=C(C)CN(C(=O)NCCc2ccc(S(=O)(=O)NC(=O)N[C@H]3CC[C@H](C)CC3)cc2)C1=O` [GLIMEPIRIDE], the “Delta BG” value with Rattus norvegicus [2] is on record as -17%; in the assay on Rattus norvegicus [3] it was -8%; in the assay on Rattus norvegicus [14] it was -35%; in the assay with Rattus norvegicus [7], -18%; in the assay with Rattus norvegicus [13], -14%; in the assay on Rattus norvegicus [10], -18%. Further, the ED50 with Rattus norvegicus [17] (setting [27]) came out at 0.182 mg/kg.

Regarding `O=C(Cc1ccc(C(=O)O)cc1)N[C@@H](c1ccccc1)c1ccccc1N1CCCCC1`, in the assay with Rattus norvegicus [21], the “Delta BG” value is on record as -33%.

Consider `CC(NC(=O)Cc1ccc(-c2nn[nH]n2)cc1)c1ccccc1N1CCCCC1` (stereo unspecified), for which the “Delta BG” value with Rattus norvegicus [22] was “Not significant”.

For the molecule `CC(NC(=O)Cc1ccc(S(=O)(=O)NC(=O)NC2CCCCC2)cc1)c1ccccc1N1CCCCC1` (stereo unspecified), the “Delta BG” value with Rattus norvegicus [23] is “Not significant”; in the assay with Rattus norvegicus [24], -42%.

On to `CCCC(CCCc1ccc(C(=O)O)cc1)c1ccccc1N1CCCCC1` (stereo unspecified), for which the “Delta BG” value with Rattus norvegicus [19] was “Not significant”.

For `CCOc1cc(CC(=O)N[C@H](CC(C)C)c2ccccc2N2CCCCC2)ccc1C(=O)O`, the “Delta BG” value with Rattus norvegicus [23] was “Not significant”.

`CC(NC(=O)Cc1ccc(C(=O)O)cc1)c1ccccc1N1CCCCCC1` (stereo unspecified): in the assay on Rattus norvegicus [24], the “Delta BG” value is -29%.

For `O=C(O)c1ccc(CCNC(=O)c2cc(Cl)ccc2N2CCCCC2)cc1`, the figures for the “Delta BG” value in the assay on Rattus norvegicus [23] and with Rattus norvegicus [24] were “Not significant” and -37%, respectively.

With `CCCC(NC(=O)Cc1ccc(C(=O)O)cc1)c1ccccc1C1=CCCCC1` (stereo unspecified), the “Delta BG” value in the assay with Rattus norvegicus [23] is “Not significant”; in the assay with Rattus norvegicus [25], -48%.

On to `CC(NC(=O)Cc1ccc(C(=O)O)cc1)c1ccccc1N1CCCCC1` (stereo unspecified), for which the “Delta BG” value with Rattus norvegicus [1] is -31%; in the assay on Rattus norvegicus [24] it was -49%; with Rattus norvegicus [26], -41%; in the assay with Rattus norvegicus [10], -13%. In addition, the ED50 in the assay on Rattus norvegicus [17] and in the assay with Rattus norvegicus [17] (setting [27]) was 0.3 mg/kg throughout.

With `CC(NS(=O)(=O)Cc1ccc(C(=O)O)cc1)c1ccccc1N1CCCCC1` (stereo unspecified), in the assay on Rattus norvegicus [19], the “Delta BG” value was “Not significant”.
